Data taken from ChEMBL document CHEMBL1132373, “Synthesis, opioid receptor binding, and biological activities of naltrexone-derived pyrido- and pyrimidomorphinans” (J Med Chem, 1999).

Legend:
[1] = molecular target: Kappa-type opioid receptor (Cavia porcellus, UniProt P41144); test: Binding affinity for Opioid receptor kappa 1 was determined by inhibition of binding of [3H]U-69593 (1.2-2.2 nM) to guinea pig brain membranes; set-up: species or system Membrane
In short: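 Guinea pig brain membranes prepared daily, washed twice at 30000g. [3H]U69,593 (2 nM) incubated 2 h at 25 °C in 50 mM Tris-HCl pH 7.4 with 1 µg/mL captopril and protease inhibitors. Nonspecific binding with 1 µM U69,593. 8-10 drug concentrations, twice; Ki = IC50/(1+[L]/Kd).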

[2] = molecular target: Delta-type opioid receptor (Rattus norvegicus, UniProt P33533); test: Binding affinity for Opioid receptor delta 1 was determined by inhibition of binding of [3H]DADLE (1.3-2.0 nM) to rat brain membranes; assay type: cell membranes, Membrane
In short: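 Rat brain membranes prepared daily (homogenised in ice-cold 10 mM Tris-HCl pH 7.0, centrifuged twice at 30000g). [3H]DADLE (2 nM) incubated 2 h at 25 °C in 50 mM Tris-HCl pH 7.4 with 100 mM choline chloride, 3 mM MnCl2, 100 nM DAMGO blocking mu sites, protease inhibitors. Nonspecific: 20 µM levallorphan. 8-10 drug concentrations, duplicate; Ki = IC50/(1+[L]/Kd).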

[3] = molecular target: Mu-type opioid receptor (Rattus norvegicus, UniProt P33535); test: Binding affinity for Opioid receptor mu 1 was determined by inhibition of binding of [3H]DAMGO (1.4-3 nM) to rat brain membranes; assay type: cell membranes, Membrane
In short: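 Rat brain membranes prepared daily, washed twice at 30000g. Labelled with [3H]DAMGO (1-3 nM), 2 h at 25 °C in 50 mM Tris-HCl pH 7.4 plus protease inhibitor cocktail. Nonspecific binding with 20 µM levallorphan. Test drug at 8-10 concentrations, run twice; Ki from IC50 via Ki = IC50/(1+[L]/Kd).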

[4] = species on record: Cavia porcellus; test: Selectivity ratio of binding affinity towards kappa of guinea pig brain membrane to delta receptors of rat brain membranes; assay type: cell membranes
[5] = molecular target: Delta-type opioid receptor (Mus musculus) (UniProt P32300); test: (§1) Antagonist potency measured as Ke = [antagonist]/(IC50 ratio-1) against delta opioid receptor from mouse vas deferens (MVD) using DPDPE; assay type: functional
In short: (§2)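 Vas deferens from male ICR mice (25-40 g) in 37 °C oxygenated magnesium-free Krebs, 0.5 g tension, field-stimulated 0.1 Hz, 2-ms pulses. Compound 1 µM for 30 min, washout 30 min, cumulative DPDPE curve repeated. Ke = [antagonist]/(IC50 ratio - 1); IC50 from 2-4 tissues, n ≥ 3, nonlinear least squares.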

[6] = molecular target: Opioid receptors; mu & delta (Rattus norvegicus) (UniProt P33533+P33535); test: Selectivity ratio of binding affinity towards mu to delta receptors of rat brain membranes; assay type: cell membranes; settings: Membrane
[7] = molecular target: Delta-type opioid receptor (Mus musculus) (UniProt P32300); test: Antagonist potency against delta opioid receptor in mouse vas deferens (MVD) using DPDPE; assay type: functional, tissue-based; in short: as §2
[8] = species on record: Mus musculus; test: Inhibition of contraction (agonistic activity) of mouse vas deferens (MVD) at 1 uM concentration.; assay type: functional
[9] = molecular target: Mu-type opioid receptor (Cavia porcellus) (UniProt P97266); test: Antagonist potency against mu opioid receptor in guinea pig ileum (GPI) using […]; assay type: functional, tissue-based
In short: (§3)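 Longitudinal muscle-myenteric plexus strips from male Hartley guinea pigs (250-500 g), 37 °C oxygenated Krebs, 1 g tension, 0.1 Hz, 0.4 ms pulses. Preincubated 30 min with 1 µM compound, washed 30 min, cumulative PL-017 curve repeated. Ke = [antagonist]/(IC50 ratio - 1); IC50 from 2-4 tissues.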

[10] = molecular target: Mu-type opioid receptor (Cavia porcellus) (UniProt P97266); test: Opioid antagonist potency against […] mu-opioid receptor from guinea pig ileum(GPI).; assay type: functional, tissue-based; in short: as §3
[11] = species on record: Cavia porcellus; test: Selectivity ratio of binding affinity towards mu of […] preparations; assay type: tissue-based
[12] = species on record: Cavia porcellus; test: Inhibition of contraction (agonistic activity) of guinea pig ileum(GPI) at 1 uM concentration.; assay type: functional
In short: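 Guinea pig ileum longitudinal muscle strips, 37 °C oxygenated Krebs, 1 g tension, 0.1 Hz, 0.4 ms pulses, supramaximal voltage.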

[13] = molecular target: Delta-type opioid receptor (Mus musculus, UniProt P32300); test: as §1; assay type: functional; in short: as §2
[14] = molecular target: Delta-type opioid receptor (Mus musculus) (UniProt P32300)

Sequence of Delta-type opioid receptor (Rattus norvegicus, UniProt P33533) (P33533 whole entry): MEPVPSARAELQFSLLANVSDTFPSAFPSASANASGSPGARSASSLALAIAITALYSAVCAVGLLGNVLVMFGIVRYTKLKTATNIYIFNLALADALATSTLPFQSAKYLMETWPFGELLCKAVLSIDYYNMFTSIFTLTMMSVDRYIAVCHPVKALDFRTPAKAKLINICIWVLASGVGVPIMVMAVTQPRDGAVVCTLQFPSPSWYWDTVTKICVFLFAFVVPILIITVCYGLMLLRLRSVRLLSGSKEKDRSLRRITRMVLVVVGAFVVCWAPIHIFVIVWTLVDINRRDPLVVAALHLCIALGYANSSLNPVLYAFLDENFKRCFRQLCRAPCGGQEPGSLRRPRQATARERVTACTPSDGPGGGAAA
Sequence of Opioid receptors; mu & delta (Rattus norvegicus) (P33533 whole entry, looked up): as the sequence (P33533 whole entry) above
Sequence of Opioid receptors; mu & delta (Rattus norvegicus) (P33535 whole entry, looked up): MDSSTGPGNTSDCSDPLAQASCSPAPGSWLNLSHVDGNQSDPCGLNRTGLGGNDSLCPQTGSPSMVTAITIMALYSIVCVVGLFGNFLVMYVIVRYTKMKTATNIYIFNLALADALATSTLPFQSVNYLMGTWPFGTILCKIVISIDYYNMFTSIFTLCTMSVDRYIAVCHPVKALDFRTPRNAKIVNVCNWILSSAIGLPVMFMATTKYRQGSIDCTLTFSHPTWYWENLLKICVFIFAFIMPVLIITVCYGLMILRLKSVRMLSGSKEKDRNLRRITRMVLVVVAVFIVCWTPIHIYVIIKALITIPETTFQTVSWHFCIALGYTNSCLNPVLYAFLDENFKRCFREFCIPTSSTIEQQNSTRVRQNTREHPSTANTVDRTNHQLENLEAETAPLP
Sequence of Mu-type opioid receptor (Cavia porcellus) (P97266 whole entry): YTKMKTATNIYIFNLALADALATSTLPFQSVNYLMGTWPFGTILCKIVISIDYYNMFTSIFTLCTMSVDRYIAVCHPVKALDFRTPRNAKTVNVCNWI
Sequence of Mu-type opioid receptor (P33535 whole entry): as the sequence (P33535 whole entry, looked up) above
Sequence of Kappa-type opioid receptor (P41144 whole entry): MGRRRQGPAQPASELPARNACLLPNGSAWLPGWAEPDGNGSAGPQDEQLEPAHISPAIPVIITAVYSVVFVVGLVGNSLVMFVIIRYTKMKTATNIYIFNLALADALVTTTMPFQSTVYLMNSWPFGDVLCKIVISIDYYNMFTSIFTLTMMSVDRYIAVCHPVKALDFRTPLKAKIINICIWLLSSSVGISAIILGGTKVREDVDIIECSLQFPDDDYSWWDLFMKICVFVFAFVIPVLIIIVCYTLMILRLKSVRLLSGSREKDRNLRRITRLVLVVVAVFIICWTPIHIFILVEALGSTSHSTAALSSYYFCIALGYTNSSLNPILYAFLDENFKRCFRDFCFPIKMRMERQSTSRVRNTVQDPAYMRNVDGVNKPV
Sequence of Delta-type opioid receptor (Mus musculus) (P32300 whole entry): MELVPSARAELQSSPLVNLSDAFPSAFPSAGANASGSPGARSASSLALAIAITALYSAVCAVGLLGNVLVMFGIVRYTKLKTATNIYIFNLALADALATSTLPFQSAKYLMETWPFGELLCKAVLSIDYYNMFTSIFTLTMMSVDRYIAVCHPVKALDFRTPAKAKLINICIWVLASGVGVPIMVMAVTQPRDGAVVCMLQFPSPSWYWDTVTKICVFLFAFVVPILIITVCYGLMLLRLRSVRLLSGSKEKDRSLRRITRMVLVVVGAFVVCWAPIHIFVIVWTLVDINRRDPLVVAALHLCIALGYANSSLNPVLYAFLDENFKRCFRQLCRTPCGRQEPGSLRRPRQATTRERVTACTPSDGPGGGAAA
Sequence of Delta-type opioid receptor (Mus musculus, UniProt P32300) (P32300 whole entry): as above

| SMILES | Ki [1] [nM] | Ki [2] [nM] | Ki [3] [nM] | Selectivity ratio [4] | Ke [5] [nM] | Selectivity ratio [6] | IC50 ratio [7] | IC50 ([8]; Mus musculus) [nM] | IC50 ratio [9] | Ke [10] [nM] | Selectivity ratio [11] | IC50 [12] [%] | IC50 [8] [%] | Percent inhibition of contraction at 1 uM [12] [%] | Percent inhibition of contraction at 1 uM [8] [%] | Ki [13] [nM] | IC50 ([12]; Cavia porcellus, Ileum) [nM] | inhibition at 1 µM [12] [%] | inhibition at 1 µM [8] [%] | Ke [14] [nM] |
| --- | --- | --- | --- | --- | --- | --- | --- | --- | --- | --- | --- | --- | --- | --- | --- | --- | --- | --- | --- | --- |
| Cc1ncc2c(n1)[C@@H]1Oc3c(O)ccc4c3[C@@]13CCN(CC1CC1)[C@H](C4)[C@]3(O)C2 | 25 | 22.7 | 6 | 1.1 | 150 | 0.3 | 7.6 | 3 |  |  |  |  |  |  |  |  |  |  |  |  |
| Oc1ccc2c3c1O[C@H]1c4ncncc4C[C@@]4(O)[C@@H](C2)N(CC2CC2)CC[C@]314 | 6.24 | 3.5 | 4.15 | 1.8 | 75 | 1.2 | 14.4 |  | 7.52 | 150 | 2 |  |  |  |  |  |  |  |  |  |
| Oc1ccc2c3c1O[C@H]1c4nc(-c5ccccc5)nc(-c5ccccc5)c4C[C@@]4(O)[C@@H](C2)N(CC2CC2)CC[C@]314 | 2540 | 344 | 1170 | 7.4 | 150 | 3.4 | 7.63 |  | 2.8 | 560 | 3.7 |  |  |  |  |  |  |  |  |  |
| Oc1ccc2c3c1O[C@H]1c4nc5ccccc5c(-c5ccccc5)c4C[C@@]4(O)[C@@H](C2)N(CC2CC2)CC[C@]314 | 272 | 73 | 308 | 3.7 |  | 4.2 |  |  |  |  |  |  |  |  |  |  |  |  |  |  |
| Oc1ccc2c3c1O[C@H]1c4nc(Cc5ccccc5)nc(-c5ccccc5)c4C[C@@]4(O)[C@@H](C2)N(CC2CC2)CC[C@]314 | 1270 | 100 | 233 | 13 | 260 | 2.3 | 4.8 |  | 23.8 | 44 | 0.17 | 14 | 11.7 |  |  |  |  |  |  |  |
| Oc1ccc2c3c1OC1c4nccc(-c5ccccc5)c4C[C@@]4(O)[C@@H](C2)N(CC2CC2)CC[C@]314 (some centres undefined) | 264 | 73 | 191 | 3.6 | 51 | 2.6 | 20.5 |  | 6.21 | 190 | 3.7 |  |  | 14.8 | 31 |  |  |  |  |  |
| Oc1ccc2c3c1O[C@H]1c4nc(-c5ccccc5)cc(-c5ccccc5)c4C[C@@]4(O)[C@@H](C2)N(CC2CC2)CC[C@]314 | 2120 | 86 | 652 | 25 | 49 | 7.6 | 21.2 |  |  |  |  |  |  |  |  |  |  |  |  |  |
| Oc1ccc2c3c1O[C@H]1c4ncc(-c5ccccc5)cc4C[C@@]4(O)[C@@H](C2)N(CC2CC2)CC[C@]314 | 17.6 | 0.87 | 13.5 | 20 |  | 16 | 249 |  | 24.6 |  | 12 |  |  |  | 4.7 | 3.4 |  |  |  |  |
| Oc1ccc2c3c1O[C@H]1c4ncnc(-c5ccccc5)c4C[C@@]4(O)[C@@H](C2)N(CC2CC2)CC[C@]314 | 216 | 230 | 348 | 0.9 | 300 | 1.5 | 4.3 |  | 5.9 | 204 | 0.7 |  |  | 17 | 15.4 |  |  |  |  |  |
| Oc1ccc2c3c1O[C@H]1c4ncc(-c5ccc(Cl)cc5)cc4C[C@@]4(O)[C@@H](C2)N(CC2CC2)CC[C@]314 |  |  |  |  |  |  |  |  |  |  |  |  |  |  | 21 |  | 163 |  |  |  |
| Oc1ccc2c3c1O[C@H]1c4nc(-c5ccccc5)ncc4C[C@@]4(O)[C@@H](C2)N(CC2CC2)CC[C@]314 | 11 | 16 | 22 | 0.7 | 75 | 1.4 | 14.3 |  | 34.1 | 30 | 0.4 |  |  |  |  |  | 4 |  |  |  |
| Cc1cc(-c2ccccc2)c2c(n1)C1Oc3c(O)ccc4c3[C@@]13CCN(CC1CC1)[C@H](C4)[C@]3(O)C2 (some centres undefined) | 677 | 125 | 154 | 5.4 |  | 1.2 |  | 1.2 |  |  |  |  |  |  |  |  | 5.4 |  |  |  |
| Cc1nc(-c2ccccc2)c2c(n1)C1Oc3c(O)ccc4c3[C@@]13CCN(CC1CC1)[C@H](C4)[C@]3(O)C2 (some centres undefined) | 565 | 325 | 254 | 1.7 |  | 0.8 |  |  |  |  |  |  |  |  |  |  |  |  |  |  |
| Oc1ccc2c3c1O[C@H]1c4ncccc4C[C@@]4(O)[C@@H](C2)N(CC2CC2)CC[C@]314 | 8.8 | 0.78 | 1.5 | 11 |  | 1.9 |  |  | 7.08 |  | 4.4 |  |  |  |  |  |  | 0 | 0 | 37 |
| Oc1ccc2c3c1O[C@H]1c4nc(-c5ccccc5)ccc4C[C@@]4(O)[C@@H](C2)N(CC2CC2)CC[C@]314 | 18.4 | 1.76 | 11 | 10 | 25 | 6.3 | 41.1 |  | 12.4 | 88 | 3.5 |  |  |  |  |  |  |  |  |  |
| Oc1ccc2c3c1O[C@H]1c4[nH]c5ccccc5c4C[C@@]4(O)[C@@H](C2)N(CC2CC2)CC[C@]314 [NALTRINDOLE] |  |  |  |  |  |  |  |  |  | 43 |  |  |  | 18 | 16 |  |  |  |  |  |
